Most compounds without a hit are left out; they make up all but 3.1% or so of the library.
HCV core dimer: HCV core protein dimerization inhibition; TR-FRET GST/Flag-core106 dimerization, 1536-well; inhibition, % at 5 µM; 300,000 tested, 0.33% active; AID 1899;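 active means inhibition above the mean of all tested compounds plus 3 SD, set per screening campaign, cut at about 45% in these data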
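Material: Tagged HCV core106 pair (GST and Flag) | Amount: GST-core106 13.5 nM, Flag-core106 17 nM | Medium: KF-containing HEPES buffer, pH 7.45, DTT, CHAPS, BSA | Reagent: Eu donor and XL665 acceptor anti-tag antibodies | Schedule: 4 h at 22.5 °C | Technique: Time-resolved FRET, ex 340 nm, em 617 and 671 nm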
VIM-2 inhibitor: blocks Pseudomonas aeruginosa VIM-2 metallo-beta-lactamase; purified VIM-2, nitrocefin hydrolysis, epi-absorbance fluorescence; inhibition, % at 5.6 µM; 290,000 tested, 0.89% active;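 active means inhibition above the mean of all tested compounds plus 3 SD, cutoff set per screening run, cut at about 7.5% in these data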;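 further: red hydrolysis product quenches plate fluorescence so inhibitors raise well fluorescence; 0% = enzyme with DMSO and 100% = DMSO without enzyme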
PHOSPHO1 block: blocks human PHOSPHO1 phosphatase activity; inhibition, % at 13.3 µM; 290,000 tested, 1.1% active; recombinant PHOSPHO1, absorbance phosphatase assay; AID 1565; in the data active means inhibition above about 60%
Target sequence (Q8TCT1 whole entry, looked up): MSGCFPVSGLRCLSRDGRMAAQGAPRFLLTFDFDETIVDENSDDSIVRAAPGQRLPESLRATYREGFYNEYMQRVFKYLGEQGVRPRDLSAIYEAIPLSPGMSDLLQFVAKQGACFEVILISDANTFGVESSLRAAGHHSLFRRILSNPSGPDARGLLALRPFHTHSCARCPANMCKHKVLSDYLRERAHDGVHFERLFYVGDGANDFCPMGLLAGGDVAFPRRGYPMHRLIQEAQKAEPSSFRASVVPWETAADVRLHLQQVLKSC
UBC9 SUMO inh: SUMOylation inhibition | P63279 | HTRF SUMOylation assay, SAE1/SAE2 + UBC9, in vitro | inhibition, % at 35 µM | 290,000 tested, 0.36% active | AID 2006; in the data active means inhibition above about 50%, passing the limit was not always enough
Target sequence (P63279 whole entry, looked up): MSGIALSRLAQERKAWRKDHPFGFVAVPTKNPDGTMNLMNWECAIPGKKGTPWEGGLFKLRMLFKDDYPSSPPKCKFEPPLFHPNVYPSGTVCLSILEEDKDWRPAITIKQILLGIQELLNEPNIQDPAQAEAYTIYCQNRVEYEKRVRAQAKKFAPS
NS3 helicase inh: inhibitors of Hepatitis C virus NS3 helicase. inhibition, % at 10.9 µM. NS3 helicase DNA unwinding, Cy5 molecular beacon fluorescence. 290,000 tested, 0.56% active;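 active means inhibition above the mean of all tested compounds plus 3 SD, set per campaign, cut at about 35% in these data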;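 further: 0% = DMSO wells and 100% = thioflavine S control wells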
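System: NS3 helicase fragment of HCV / Schedule: 1 h at 25 °C / Control set: DMSO alone as 0% and 110 µM thioflavine S as 100% / Reagent: Cy5/quencher beacon DNA duplex and ATP to start / Technique: Cy5 fluorescence / Replication: singlicate / Evaluation: % inhibition of end-to-start signal ratio versus controls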
IMP-1 inhibitor: blocks Pseudomonas aeruginosa IMP-1 metallo-beta-lactamase. purified IMP-1, nitrocefin hydrolysis, epi-absorbance fluorescence. inhibition, % at 5.6 µM. 290,000 tested, 0.45% active;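 active means inhibition above the mean plus 3 SD of all compounds in the same screening run, cut at about 4.5% in these data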;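 further: 0% = IMP-1 with DMSO and 100% = DMSO wells lacking enzyme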
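System – purified recombinant IMP-1 beta-lactamase · Input – IMP-1 dispensed at 0.2 nM · Timing – 15 min preincubation plus 25 min reaction at 25 °C · Signal – Epi-absorbance fluorescence, 480 nm excitation, 530 nm emission · Measure – percent IMP-1 inhibition derived from blank-referenced optical density · Controls – Enzyme-plus-DMSO low control, enzyme-free DMSO high control · Replication – singlicate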
Active calls of the source: *; . = not tested or not shown.

SMILES	HCV core dimer	VIM-2 inhibitor	PHOSPHO1 block	UBC9 SUMO inh	NS3 helicase inh	IMP-1 inhibitor
N#CC1=C(N)Oc2cc(O)ccc2C1c1ccc(Br)s1 (stereo unspecified)	.	0	36	3	2	2
Nc1c(C(=O)NCc2ccc3c(c2)OCO3)c2nc3ccccc3nc2n1CCCN1CCOCC1	-7	1	-9	32	-41	-3
Cc1cc(C(=O)O)ccc1-c1ccc(/C=C2\SC(=O)N(CC(=O)Nc3ccc4c(c3)OCO4)C2=O)o1	.	0	-97	82*	15	8.0*
Cc1cc(C)n2nc(C)c(Br)c2n1	3	-1	12	19	12	-2
Cc1ccc(/C=N/Nc2cccc3cccnc23)c(O)c1	-13	-4	98*	-34	-2	-2
CSc1ncccc1C(=O)Nc1nc2ccc(Oc3ccccc3)cc2s1	5	-2	-4	21	-56	-3
CS(=O)(=O)N(CC(=O)Nc1cccc(Cl)c1Cl)c1ccccc1	0	-2	0	4	-3	-3
Cc1c2c(n3c(nc4ccccc43)c1C#N)N(c1ccccc1)CC2	.	4	-13	20	4	-5
CN1Cc2c(N3CCOCC3)nc(SCc3ccccc3)c(C#N)c2CC1(C)C	3	-3	80*	30	-12	-3
CCOc1ccc(CCNC(=O)c2cc([N+](=O)[O-])ccc2N2CCOCC2)cc1OCC	-16	-5	63*	14	17	-5
CC(C)(C)C(=O)NC(=S)Nc1ccccc1C(=O)Nc1ccccc1	5	-1	27	17	8	17*
CCn1c(=O)c2cc(C(=O)NCC(OC)OC)sc2c2ccccc21	-11	7	15	17	-2	-5
CCCCC(Sc1nc(N)c(NC(=O)c2ccc(OCC)cc2)c(=O)[nH]1)C(=O)O (stereo unspecified)	-7	0	-13	21	-2	-1
O=C(N/N=C/c1c[nH]c2ccc(Br)cc12)c1ccn(Cc2ccc(Cl)cc2)n1	7	-2	62*	-23	-13	-3
Cc1oncc1C(=O)N1CCCC(CO)(Cc2ccc(F)cc2F)C1 (stereo unspecified)	8	0	8	-10	3	0
Fc1ccc(NC(=S)NN=C2CCCCCC2)cc1	3	-2	100*	10	2	-5
Cc1cccc(-n2c(Cc3cc(=O)[nH]c(=O)[nH]3)nnc2SCC(=O)N2CCc3ccccc32)c1	1	0	-22	17	1	-1
Nn1c(SCc2ccc([N+](=O)[O-])cc2)nc2ccccc2c1=O	13	-2	-1	8	29	7.6*
c1ccc(COC2CCCN(Cc3nc(-c4cnccn4)no3)C2)nc1 (stereo unspecified)	0	-2	61*	10	-18	-3
Cc1nn(-c2ccccc2)c2c1c(C)c(CCC(=O)N1CCOCC1)c(=O)n2C	-1	10*	16	18	-10	-2
C=C(C)C(=O)N1CC2(CC(c3cccc(NC(=O)/C=C\C=C/C)c3)=NO2)C[C@H]1C(N)=O (stereo partly specified)	56*	.	35	14	.	.
O=C(COc1ccccc1)NC1CCCCCCC1	-14	-3	3	12	8	-3
Cc1cc2cc(CN(Cc3cccs3)C(=S)NCc3ccco3)c(=O)[nH]c2cc1C	18	8.6*	-30	10	26	-1
COc1ccc(CNc2c(C(=O)O)cnc3c2cnn3C)cc1	2	9.9*	32	3	-4	-3
Cc1cc(=O)[nH]c2ccc(S(=O)(=O)NCc3ccccc3)cc12	-15	0	63*	18	15	-3
SMILES	HCV core dimer	VIM-2 inhibitor	PHOSPHO1 block	UBC9 SUMO inh	NS3 helicase inh	IMP-1 inhibitor
O=C(Nc1ccccc1NC(=O)c1csnn1)c1csnn1	-1	-5	12	-10	6	-4
COc1ccc(/C=C/C(=O)Nc2c(C(=O)O)[nH]c3ccccc23)cc1OC	-2	-3	54	24	18	-1
O=C(NC(=S)Nc1ccccn1)c1cccc([N+](=O)[O-])c1	1	-1	15	16	-6	-4
Cc1c(Cl)cccc1NC(=O)CCN1C(=O)C2CC=CCC2C1=O (stereo unspecified)	-1	-4	37	-4	0	-3
Cc1ccc(/C=N/n2c(-c3ccccc3)n[nH]c2=S)cc1	2	-3	-32	17	0	-6
CCn1nc(C)c(CN2CCC(n3nccc3NC(=O)c3ccc4c(c3)OCO4)CC2)c1C	2	-3	43	2	0	-2
Cc1cccc(NC(=O)Nc2ccccc2[N+](=O)[O-])n1	-1	2	0	-3	18	-2
O=C(CCCn1cnc([N+](=O)[O-])n1)Nc1cccc2ccccc12	0	1	4	-1	-12	37*
CCOC(=O)C1C(=O)NC(N2CCCCC2)=NC1c1ccccc1 (stereo unspecified)	0	-4	-2	4	5	-4
O=C(NCc1ccco1)Nc1ccc2snnc2c1	1	-2	-11	69*	0	0
CC1CCN(Cc2c(C(=O)N/N=C/c3cc(Cl)ccc3O)nnn2-c2nonc2N)CC1	38	0	20	82*	-8	-2
O=C(Nc1nnc(-c2ccco2)s1)c1ccccc1	5	-3	74*	9	11	-3
CCc1ncc(CN2CCCCC2C(=O)Nc2ccc(Oc3ccccc3)nc2)cn1 (stereo unspecified)	-10	-2	41	6	0	-1
CN(C(=O)CSc1cc(C(=O)c2nccn2C)c2ccccc2n1)c1ccccc1	4	-4	43	17	-9	-2
CN(C)S(=O)(=O)n1cc(/C=C(\NC(=O)c2ccccc2Cl)C(=O)NCCN2CCOCC2)c2ccccc21	-12	-5	65*	1	-66	-3
CC1CCN(S(=O)(=O)CCNC(=O)c2ccc3c(c2)OCO3)CC1	1	.	.	.	.	.
COC(=O)Nc1sc2c(c1C(=O)NC1CC1)CCCCCC2	1	-4	88*	-9	11	-4
CCOC(=O)c1c(C)[nH]c(C(=O)COC(=O)c2oc3ccccc3c2C)c1C	7	-1	24	2	3	-2
O=C(/C=C/c1ccco1)Nc1nc(-c2ccccc2)cs1	38	-1	-10	18	19	-2
COc1cc(CNCC(C)C)cc(Br)c1OCC(=O)Nc1ccccc1	-2	-1	-4	-1	-30	-1
CCCCCCn1c(=O)[nH]c2nc3cc(N)c(C)cc3nc2c1=O	.	6	5	24	45*	4
COc1ccc(C2CC(c3cccs3)=NN2C(=O)CSc2nc(=O)n3ccc(C)cc3n2)cc1 (stereo unspecified)	48*	.	.	.	.	.
Cn1ncc(Cl)c1C(=O)N1CCN(c2ccccc2)CC1	-7	-1	43	8	3	-2
Cc1cc(C)c2nc3s/c(=C/c4ccccc4)c(=O)n3c2c1	.	0	93*	17	8	-2

Screening data as filed in PubChem BioAssay.
